Here are results for one compound from BindingDB's records for doi:10.1021/jm0600794 (University of Innsbruck, 2006).

Molecules are shown by their SMILES.

This assay addresses T1, Glucocorticoid receptor (Homo sapiens, UniProt P04150).
T1 sequence (P04150 whole entry): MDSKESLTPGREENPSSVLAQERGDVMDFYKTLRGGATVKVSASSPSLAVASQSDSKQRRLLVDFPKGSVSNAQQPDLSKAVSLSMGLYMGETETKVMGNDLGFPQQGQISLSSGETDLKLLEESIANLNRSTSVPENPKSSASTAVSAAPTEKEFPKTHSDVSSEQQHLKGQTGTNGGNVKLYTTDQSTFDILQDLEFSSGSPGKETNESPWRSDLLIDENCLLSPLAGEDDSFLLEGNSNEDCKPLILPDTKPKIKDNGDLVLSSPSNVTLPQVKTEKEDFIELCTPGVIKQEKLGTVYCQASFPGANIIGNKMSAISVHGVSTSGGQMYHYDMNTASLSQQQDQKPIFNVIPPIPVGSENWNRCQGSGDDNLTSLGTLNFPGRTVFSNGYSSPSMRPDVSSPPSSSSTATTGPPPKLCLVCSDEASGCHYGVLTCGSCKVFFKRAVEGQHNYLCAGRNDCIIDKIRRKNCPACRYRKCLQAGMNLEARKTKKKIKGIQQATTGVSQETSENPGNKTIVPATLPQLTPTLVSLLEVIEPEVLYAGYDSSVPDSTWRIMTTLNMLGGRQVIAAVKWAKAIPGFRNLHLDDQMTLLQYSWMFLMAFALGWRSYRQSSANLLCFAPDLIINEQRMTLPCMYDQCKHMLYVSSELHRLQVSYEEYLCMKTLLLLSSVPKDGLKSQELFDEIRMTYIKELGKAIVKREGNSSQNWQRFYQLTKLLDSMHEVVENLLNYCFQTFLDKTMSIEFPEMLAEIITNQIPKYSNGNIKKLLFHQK
In words: Inhibition of GR-mediated transactivation of galactosidase reporter gene in HEK293 cells expressing 11betaHSD1. The essentials:
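HEK-293 cells transfected with pMMTV-LacZ, pCMV-LUC, GR, 11β-HSD1 and H6PDH plasmids. After 6 h, washed into steroid-free medium, then 24 h with 250 nM cortisone and graded inhibitor. β-Galactosidase normalized to luciferase, as % of steroid-only control. IC50 from four independent experiments, means ± SD.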
In general terms: Reporter assays use an easily measured gene product as a stand-in for the process of interest.

Compound `CC(=O)OC1CC[C@]2(C)C3=C(C(=O)C[C@H]2C1(C)C)[C@]1(C)CCC(C(C)CCC(=O)O)[C@@]1(C)CC3=O` (stereo partly drawn) [4-((5R,10S,13R,14R)-3-acetoxy-4,4,10,13,14-pentamethyl-7,11-dioxo-2,3,4,5,6,7,10,11,12,13,14,15,16,17-tetradecahydro-1H-cyclopenta[a]phenanthren-17-yl)pentanoic acid] registered an IC50 of 2090 nM.

In general, IC50 refers to the concentration that inhibits the measured activity by half. High values mean weaker potency, low ones greater potency.
